Measurements: ChEMBL document CHEMBL2169861, “Synthesis and biological evaluation of novel unsaturated carboxysteroids as human 5α-reductase inhibitors: a legitimate approach” (Eur J Med Chem, 2012)
Blank lines part the entries; values can stand above or below the molecule they belong to.

Legend:
Rattus norvegicus [1] = experiment: Anti-benign prostatic hyperplasia activity in Wistar rat assessed as reduction of seminal vesicle weight gain per 100 gram of body weight at 1 mg/kg, po qd for 14 days measured on day 15; format: functional
Procedure, shortened: (§1)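 Mature male Wistar rats, acclimatised one month, dosed orally once daily for 14 days with suspension in 0.50% carboxymethylcellulose at 5 ml/kg; vehicle controls; 5 rats/group. Killed under ether on day 15, 24 h after last dose; organs dissected free of fat and connective tissue, weighed, expressed per 100 g body weight. Mean ± SEM; one-way ANOVA with Dunnett's test.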

Rattus norvegicus [2] = experiment: Toxicity in Wistar rat assessed as mortality at 1 mg/kg, po qd for 14 days measured on day 15; format: organism-based; parameters: dose 1 mg/kg, route oral; settings: in vivo, 336 h
Procedure, shortened: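 Mature male Wistar rats, acclimatised one month, dosing begun after 9 weeks. Compound suspended in 0.50% carboxymethylcellulose sodium and given orally at 5 ml/kg once daily for 14 days. Vehicle-only control group, 5 animals per group. Mortality recorded over treatment. Rats weighed and killed under ether anaesthesia on day 15, 24 h after the last dose.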

[3] = biological target: T1, 3-oxo-5-alpha-steroid 4-dehydrogenase 2 (Homo sapiens) (UniProt P31213); experiment: Inhibition of human type-2 5-alpha reductase expressed in HEK293 cells using [3H]-androstenedione as substrate at 2 uM after 30 mins by HPLC analysis; format: cell-based
T1 sequence (whole entry): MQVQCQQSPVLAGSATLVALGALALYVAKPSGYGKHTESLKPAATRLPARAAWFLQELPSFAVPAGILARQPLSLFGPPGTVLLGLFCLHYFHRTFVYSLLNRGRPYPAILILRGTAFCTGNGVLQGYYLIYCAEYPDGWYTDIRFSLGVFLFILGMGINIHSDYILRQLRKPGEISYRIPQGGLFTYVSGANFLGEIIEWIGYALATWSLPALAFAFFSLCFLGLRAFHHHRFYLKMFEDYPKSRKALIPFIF
Procedure, shortened: (§2)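 Lysates of 80% confluent HEK293 cells stably expressing human type I or type II cDNA (pRcCMV), sonicated in 300 mM saccharose, 5 mM Tris-HCl, 0.1 mM EDTA. Final 500 nM androstenedione with [3H]androstenedione, NADPH-regenerating system (0.55 mM NADP, 5 mM glucose-6-phosphate, G6PDH), 2% DMSO; 30 min, 37 °C. Ether-extracted; conversion quantified by radio-HPLC on C8.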

Rattus norvegicus [4] = experiment: Anti-benign prostatic hyperplasia activity in Wistar rat assessed as reduction of ventral prostate weight gain at 1 mg/kg, po qd for 14 days measured on day 15; format: functional, Prostate gland; parameters: scale not given: the % may be the effect or the level left; procedure, shortened: as §1
Rattus norvegicus [5] = experiment: Anti-benign prostatic hyperplasia activity in Wistar rat assessed as reduction of liver weight gain per 100 gram of body weight at 1 mg/kg, po qd for 14 days measured on day 15; format: functional; procedure, shortened: as §1
Rattus norvegicus [6] = experiment: Anti-benign prostatic hyperplasia activity in Wistar rat assessed as reduction of testis weight gain per 100 gram of body weight at 1 mg/kg, po qd for 14 days measured on day 15; format: functional; procedure, shortened: as §1
[7] = biological target: T2, 3-oxo-5-alpha-steroid 4-dehydrogenase 2 (Homo sapiens, UniProt P31213); experiment: Inhibition of human type-2 5-alpha reductase expressed in HEK293 cells using [3H]-androstenedione as substrate after 30 mins by HPLC analysis; format: cell-based; procedure, shortened: as §2
T2 sequence (P31213 whole entry): T1 sequence (whole entry)

Rattus norvegicus [8] = experiment: Anti-benign prostatic hyperplasia activity in Wistar rat assessed as reduction of epididymis weight gain at 1 mg/kg, po qd for 14 days measured on day 15; format: functional; parameters: scale not given: the % may be the effect or the level left; procedure, shortened: as §1
Rattus norvegicus [9] = experiment: Anti-benign prostatic hyperplasia activity in Wistar rat assessed as reduction of body weight gain at 1 mg/kg, po qd for 14 days measured on day 15; format: functional; parameters: scale not given: the % may be the effect or the level left; procedure, shortened: as §1
Rattus norvegicus [10] = experiment: Anti-benign prostatic hyperplasia activity in Wistar rat assessed as reduction of vas deferens weight gain at 1 mg/kg, po qd for 14 days measured on day 15; format: functional; parameters: scale not given: the % may be the effect or the level left; procedure, shortened: as §1
Rattus norvegicus [11] = experiment: Anti-benign prostatic hyperplasia activity in Wistar rat assessed as reduction of adrenal weight gain per 100 gram of body weight at 1 mg/kg, po qd for 14 days measured on day 15; format: functional; procedure, shortened: as §1
Rattus norvegicus [12] = experiment: Anti-benign prostatic hyperplasia activity in Wistar rat assessed as reduction of dorsal prostate weight gain at 1 mg/kg, po qd for 14 days measured on day 15; format: functional, Prostate gland; parameters: scale not given: the % may be the effect or the level left; procedure, shortened: as §1
[13] = biological target: T3, 3-oxo-5-alpha-steroid 4-dehydrogenase 1 (Homo sapiens) (UniProt P18405); experiment: Inhibition of human type-1 5-alpha reductase expressed in HEK293 cells using [3H]-androstenedione as substrate at 10 uM after 30 mins by HPLC analysis; format: cell-based; procedure, shortened: as §2
T3 sequence (whole entry): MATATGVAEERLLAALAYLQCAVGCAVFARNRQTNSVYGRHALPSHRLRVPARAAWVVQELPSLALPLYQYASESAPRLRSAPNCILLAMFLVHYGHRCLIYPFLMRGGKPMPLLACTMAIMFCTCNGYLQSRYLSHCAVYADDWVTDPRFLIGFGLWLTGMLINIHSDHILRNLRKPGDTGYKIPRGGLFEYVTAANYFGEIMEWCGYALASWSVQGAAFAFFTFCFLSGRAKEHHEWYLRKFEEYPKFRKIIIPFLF

[14] = biological target: T1, 3-oxo-5-alpha-steroid 4-dehydrogenase 2 (Homo sapiens); experiment: Inhibition of human type-2 5-alpha reductase expressed in HEK293 cells using [3H]-androstenedione as substrate at 10 uM after 30 mins by HPLC analysis; format: cell-based; procedure, shortened: as §2
[15] = biological target: T3, 3-oxo-5-alpha-steroid 4-dehydrogenase 1 (Homo sapiens); experiment: Inhibition of human type-1 5-alpha reductase expressed in HEK293 cells using [3H]-androstenedione as substrate at 2 uM after 30 mins by HPLC analysis; format: cell-based; procedure, shortened: as §2

SMILES: CCN1C(=O)CC[C@H]2[C@@H]3CC=C4C=C(C(=O)O)CC[C@]4(C)[C@H]3CC[C@@]21C
Activity (Rattus norvegicus [1]): 151.015 mg
Activity (Rattus norvegicus [2]): Non-toxic
inhibition [3]: 100%
Activity (Rattus norvegicus [4]): 39.35%
Activity (Rattus norvegicus [5]): 2.91 g
Activity (Rattus norvegicus [6]): 1128.214 mg
IC50 [7]: 22.1 nM
Activity (Rattus norvegicus [8]): 17.25%
Activity (Rattus norvegicus [9]): 5.409%
Activity (Rattus norvegicus [10]): 19.32%
Activity (Rattus norvegicus [11]): 15.574 mg
Activity (Rattus norvegicus [12]): 28.37%
inhibition [13]: 32.3%
inhibition [14]: 100%

inhibition [13]: 27.6%
inhibition [14]: 9.9%
SMILES: C[C@]12CCC(C#N)=CC1=CC[C@@H]1[C@@H]2CC[C@]2(C)NC(=O)CC[C@@H]12

inhibition [13]: 2.2%
inhibition [14]: 23.2%
SMILES: CC(=O)N1C(=O)CC[C@H]2[C@@H]3CC=C4C=C(C#N)CC[C@]4(C)[C@H]3CC[C@@]21C

SMILES: C=CCN1C(=O)CC[C@H]2[C@@H]3CC=C4C=C(C(=O)O)CC[C@]4(C)[C@H]3CC[C@@]21C
Activity (Rattus norvegicus [1]): 149.399 mg
Activity (Rattus norvegicus [2]): Non-toxic
inhibition [3]: 99.7%
Activity (Rattus norvegicus [4]): 35.34%
Activity (Rattus norvegicus [5]): 3.168 g
Activity (Rattus norvegicus [6]): 1094.935 mg
IC50 [7]: 72.8 nM
Activity (Rattus norvegicus [8]): 24.75%
Activity (Rattus norvegicus [9]): 7.518%
Activity (Rattus norvegicus [10]): 27.89%
Activity (Rattus norvegicus [11]): 17.967 mg
Activity (Rattus norvegicus [12]): 31.25%
inhibition [13]: 0.4%
inhibition [14]: 100%

inhibition [13]: 0%
inhibition [14]: 11.4%
SMILES: C[C@]12CCC(C#N)=CC1=CC[C@@H]1[C@@H]2CC[C@@]2(C)[C@H]1CCC(=O)N2C(=O)c1ccccc1

SMILES: CC(C)(C)NC(=O)[C@H]1CC[C@H]2[C@@H]3CC[C@H]4NC(=O)C=C[C@]4(C)[C@H]3CC[C@]12C [FINASTERIDE]
Activity (Rattus norvegicus [1]): 105.51 mg
Activity (Rattus norvegicus [2]): Non-toxic
Activity (Rattus norvegicus [4]): 44.76%
Activity (Rattus norvegicus [5]): 3.5097 g
Activity (Rattus norvegicus [6]): 1058.022 mg
IC50 [7]: 30.3 nM
Activity (Rattus norvegicus [8]): 14.4%
Activity (Rattus norvegicus [9]): 8.032%
Activity (Rattus norvegicus [10]): 14.45%
Activity (Rattus norvegicus [11]): 16.575 mg
Activity (Rattus norvegicus [12]): 45.32%

SMILES: CN1C(=O)CC[C@H]2[C@@H]3CC=C4C=C(C#N)CC[C@]4(C)[C@H]3CC[C@@]21C
Activity (Rattus norvegicus [1]): 223.05 mg
Activity (Rattus norvegicus [2]): Non-toxic
Activity (Rattus norvegicus [4]): 6.72%
Activity (Rattus norvegicus [5]): 4.861 g
Activity (Rattus norvegicus [6]): 932.988 mg
inhibition [15]: 64%
Activity (Rattus norvegicus [8]): 10.11%
Activity (Rattus norvegicus [9]): 6.767%
Activity (Rattus norvegicus [10]): 14.58%
Activity (Rattus norvegicus [11]): 21.311 mg
Activity (Rattus norvegicus [12]): -8.07%
inhibition [13]: 93%
inhibition [14]: 13.5%

inhibition [13]: 0%
inhibition [14]: 34.7%
SMILES: C[C@]12CCC(C#N)=CC1=CC[C@@H]1[C@@H]2CC[C@@]2(C)[C@H]1CCC(=O)N2Cc1ccccc1

inhibition [13]: 0%
inhibition [14]: 9.9%
SMILES: C[C@]12CCC(C#N)=CC1=CC[C@@H]1[C@@H]2CC[C@@]2(C)[C@H]1CCC(=O)N2CCC#N

inhibition [13]: 34.5%
inhibition [14]: 45.6%
SMILES: C[C@]12CCC(Br)=CC1=CC[C@@H]1[C@@H]2CC[C@]2(C)NC(=O)CC[C@@H]12

SMILES: CCOC(=O)CCN1C(=O)CC[C@H]2[C@@H]3CC=C4C=C(C(=O)O)CC[C@]4(C)[C@H]3CC[C@@]21C
Activity (Rattus norvegicus [1]): 136.605 mg
Activity (Rattus norvegicus [2]): Non-toxic
inhibition [3]: 100%
Activity (Rattus norvegicus [4]): 33.86%
Activity (Rattus norvegicus [5]): 3.542 g
Activity (Rattus norvegicus [6]): 1075.498 mg
IC50 [7]: 26.5 nM
Activity (Rattus norvegicus [8]): 25.41%
Activity (Rattus norvegicus [9]): 15.618%
Activity (Rattus norvegicus [10]): 37.55%
Activity (Rattus norvegicus [11]): 17.522 mg
Activity (Rattus norvegicus [12]): 28.75%
inhibition [13]: 8.5%
inhibition [14]: 100%

SMILES: C[C@]12CCC(C(=O)O)=CC1=CC[C@@H]1[C@@H]2CC[C@]2(C)NC(=O)CC[C@@H]12
Activity (Rattus norvegicus [1]): 186.102 mg
Activity (Rattus norvegicus [2]): Non-toxic
Activity (Rattus norvegicus [4]): 27.33%
Activity (Rattus norvegicus [5]): 2.713 g
Activity (Rattus norvegicus [6]): 993.729 mg
Activity (Rattus norvegicus [8]): 13.98%
Activity (Rattus norvegicus [9]): 8.323%
Activity (Rattus norvegicus [10]): 26.33%
Activity (Rattus norvegicus [11]): 13.973 mg
Activity (Rattus norvegicus [12]): 46.5%
inhibition [13]: 0%
inhibition [14]: 62.9%

SMILES: CN1C(=O)CC[C@H]2[C@@H]3CC=C4C=C(C(=O)O)CC[C@]4(C)[C@H]3CC[C@@]21C
Activity (Rattus norvegicus [1]): 126.262 mg
Activity (Rattus norvegicus [2]): Non-toxic
inhibition [3]: 99%
Activity (Rattus norvegicus [4]): 39.5%
Activity (Rattus norvegicus [5]): 3.224 g
Activity (Rattus norvegicus [6]): 956.392 mg
IC50 [7]: 54.1 nM
Activity (Rattus norvegicus [8]): 31.75%
Activity (Rattus norvegicus [9]): 6.517%
Activity (Rattus norvegicus [10]): 29.36%
Activity (Rattus norvegicus [11]): 12.464 mg
Activity (Rattus norvegicus [12]): 39.96%
inhibition [13]: 18.9%
inhibition [14]: 100%

SMILES: C[C@]12CC[C@H]3[C@@H](CC=C4C=C(C(=O)O)CC[C@@H]43)[C@@H]1CCC2=O
Activity (Rattus norvegicus [1]): 167.37 mg
Activity (Rattus norvegicus [2]): Non-toxic
inhibition [3]: 89.5%
Activity (Rattus norvegicus [4]): 22.56%
Activity (Rattus norvegicus [5]): 3.078 g
Activity (Rattus norvegicus [6]): 926.533 mg
IC50 [7]: 213 nM
Activity (Rattus norvegicus [8]): 29.88%
Activity (Rattus norvegicus [9]): 22.992%
Activity (Rattus norvegicus [10]): 34.8%
Activity (Rattus norvegicus [11]): 15.019 mg
Activity (Rattus norvegicus [12]): 15.62%
inhibition [13]: 82.1%
inhibition [14]: 100%

SMILES: C[C@]12CC[C@H]3[C@@H](CC=C4C=C(C#N)CC[C@@H]43)[C@@H]1CCC2=O
inhibition [13]: 0%
inhibition [14]: 1.2%

inhibition [13]: 20.8%
inhibition [14]: 3.3%
SMILES: C=CCN1C(=O)CC[C@H]2[C@@H]3CC=C4C=C(C#N)CC[C@]4(C)[C@H]3CC[C@@]21C

inhibition [13]: 56.1%
inhibition [14]: 48.9%
SMILES: CCN1C(=O)CC[C@H]2[C@@H]3CC=C4C=C(C#N)CC[C@]4(C)[C@H]3CC[C@@]21C
